# Assay results as given in ChEMBL document CHEMBL5136958, “The development of HEC-866 and its analogues for the treatment of idiopathic pulmonary fibrosis” (RSC Med Chem, 2021).
# Active and inactive are the calls of the source. The rule behind the calls is not given here.
# Experiments:
# [1] = Oral bioavailability in cynomolgus monkey at 5 mg/kg by LC-MS/MS analysis; assay type: ADME, organism-based, Macaca fascicularis; conditions: in vivo
# HFL1 [2] = experiment: Antifibrotic activity in TGF-beta1-induced HFL1 cell injury assessed as alpha-SMA expression at 5 uM measured after 48 hrs by Western blot analysis (reference value: 100%); assay type: functional, Homo sapiens
# How it was run: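 HFL-1 cells stimulated with TGF-β1; α-SMA protein detected by Western blot with anti-α-SMA antibody, normalised to tubulin; mean of n = 3.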
# [3] = Oral bioavailability in dog at 5 mg/kg by LC-MS/MS analysis; assay type: ADME, organism-based, Canis lupus familiaris; conditions: in vivo
# [4] = Mutagenecity in Salmonella typhimurium TA98 at 7.8 to 1000 ug measured after 2 to 3 days by mini-Ames test; assay type: toxicity, Salmonella enterica subsp. enterica serovar Typhimurium; conditions: dose lower 7.8 µg, time lower 2 day, dose upper 1000 µg, time upper 3 day
# How it was run: (§1)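 Bacterial reverse mutation assay scoring reverse gene mutations at the histidine locus in Salmonella typhimurium strains TA98 and TA100.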
# [5] = AUClast in dog at 5 mg/kg, po by LC-MS/MS analysis; assay type: ADME, organism-based, Canis lupus familiaris; parameters: time 0 - last, dose 5 mg/kg, route po; conditions: in vivo
# [6] = Half life in human liver microsomes by LC-MS/MS analysis; assay type: ADME, Microsome
# How it was run: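 Liver microsomes (human, monkey, dog, rat, mouse) incubated with test compound at 37 °C with NADPH cofactor; samples at 0, 5, 15, 30, 60 min for half-life and in vitro CLint.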
# [7] = Volume of distribution at steady state in dog at 1 mg/kg, iv by LC-MS/MS analysis; assay type: ADME, organism-based, Canis lupus familiaris; conditions: in vivo, read-out: Vdss
# [8] = Cmax in cynomolgus monkey at 5 mg/kg, po by LC-MS/MS analysis; assay type: ADME, organism-based, Macaca fascicularis; parameters: dose 5 mg/kg, route po; conditions: in vivo
# Cytochrome P450 2C9 = Cytochrome P450 2C9 (Homo sapiens, UniProt P11712); experiment: Inhibition of CYP2C9 in human liver microsomes by LC-MS/MS analysis; assay type: ADME, Microsome
# How it was run: (§2)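 Human microsomes incubated with CYP-specific substrates (1A2, 2C9, 2C19, 2D6, 3A4) and test compound at 0.0–10 μM; IC50 determined.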
# [9] = Mutagenecity in Salmonella typhimurium TA100 at 7.8 to 1000 ug measured after 2 to 3 days by mini-Ames test; assay type: toxicity, Salmonella enterica subsp. enterica serovar Typhimurium; conditions: dose lower 7.8 µg, time lower 2 day, dose upper 1000 µg, time upper 3 day; how it was run: as §1
# HFL1 [10] = experiment: Antifibrotic activity in TGF-beta1-induced HFL1 cell injury assessed as down regulation of collagen 3 mRNA expression at 0.625 to 10 uM measured after 24 hrs by RT-PCR analysis; assay type: functional, cell-based; conditions: Homo sapiens, dose 0.625-10 µM
# How it was run: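 TGF-β1-induced HFL-1 cells treated 24 h (test range 0.625–10 μM; comparator 3 mM); collagen 1 and collagen 3 mRNA measured by RT-PCR; mean of n = 3.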
# [11] = AUC(infinity) in Sprague-Dawley rat model of bleomycin-induced pulmonary fibrosis at 5 mg/kg, po by LC-MS/MS analysis; assay type: ADME, organism-based; parameters: time infinity, dose 5 mg/kg, route po; conditions: in vivo
# How it was run: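 Male Sprague-Dawley rats with induced pulmonary fibrosis; single i.v. (2.0 mg kg⁻¹) or p.o. (5.0 mg kg⁻¹) administration. Plasma samples stored at −70 °C; the supernatant was analysed by LC-MS/MS for PK parameters.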
# Cytochrome P450 1A2 = target: T1, Cytochrome P450 1A2 (Homo sapiens, UniProt P05177); experiment: Inhibition of CYP1A2 in human liver microsomes by LC-MS/MS analysis; assay type: ADME, Microsome; how it was run: as §2
# T1 sequence (P05177 whole entry): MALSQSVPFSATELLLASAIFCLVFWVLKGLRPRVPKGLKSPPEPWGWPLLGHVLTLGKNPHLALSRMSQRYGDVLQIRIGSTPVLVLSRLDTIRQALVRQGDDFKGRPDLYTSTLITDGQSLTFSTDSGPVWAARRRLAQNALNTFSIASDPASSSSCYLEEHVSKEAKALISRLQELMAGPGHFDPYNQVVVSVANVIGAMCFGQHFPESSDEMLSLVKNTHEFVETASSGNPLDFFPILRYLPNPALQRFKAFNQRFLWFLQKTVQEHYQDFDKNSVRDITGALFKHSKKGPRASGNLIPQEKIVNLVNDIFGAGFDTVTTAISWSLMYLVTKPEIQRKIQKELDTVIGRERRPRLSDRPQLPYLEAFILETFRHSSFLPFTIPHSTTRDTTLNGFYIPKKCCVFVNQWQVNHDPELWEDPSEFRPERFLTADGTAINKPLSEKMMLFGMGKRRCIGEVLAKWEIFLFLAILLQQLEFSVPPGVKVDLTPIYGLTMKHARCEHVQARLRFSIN
# Sequence of Cytochrome P450 2C9 (P11712 whole entry): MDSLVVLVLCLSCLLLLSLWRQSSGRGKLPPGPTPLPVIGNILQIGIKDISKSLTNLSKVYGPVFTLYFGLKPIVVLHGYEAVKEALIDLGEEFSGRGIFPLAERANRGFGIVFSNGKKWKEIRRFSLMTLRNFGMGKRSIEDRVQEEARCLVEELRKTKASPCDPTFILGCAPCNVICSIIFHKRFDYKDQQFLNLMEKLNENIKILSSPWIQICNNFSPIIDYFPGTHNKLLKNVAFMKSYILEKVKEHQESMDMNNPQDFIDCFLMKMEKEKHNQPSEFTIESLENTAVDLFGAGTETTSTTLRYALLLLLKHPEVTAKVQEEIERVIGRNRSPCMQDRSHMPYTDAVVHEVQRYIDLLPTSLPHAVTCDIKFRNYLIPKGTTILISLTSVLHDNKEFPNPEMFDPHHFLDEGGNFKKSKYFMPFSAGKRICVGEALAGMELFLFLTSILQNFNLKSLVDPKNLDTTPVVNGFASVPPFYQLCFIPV
smiles,measurement,setting,value
Cc1cc(=O)n(-c2ccc(N3CCC(Cc4ccc(Cl)c(F)c4)CC3)c(Cl)c2)c(C)n1,bioavailability,[1],72%
same,Activity,HFL1 [2],72.56%
same,bioavailability,[3],15%
same,Activity,[4],Non-Toxic
same,AUC(0-t),[5],5910 ng·h/mL
same,half-life,[6],104 min
same,Vd,[7],1.8 L/kg
same,Cmax,[8],1060 ng/mL
same,IC50,Cytochrome P450 2C9,> 10 µM
same,Activity,[9],Non-Toxic
same,Activity,HFL1 [10],Active
same,AUC(0-inf),[11],17100 ng·h/mL
same,IC50,Cytochrome P450 1A2,> 10 µM
